Bioassay records: PubChem BioAssay, several laboratories
ROMK mod – ROMK potassium channel modulators, primary screen, cell-based, thallium flux, MLSMR library. ATP-sensitive inward rectifier potassium channel 1 (Homo sapiens), P48048. Tet-inducible ROMK, thallium flux fluorescence; actives lie on both sides. B-score at 10 µM. 2% of 130,000 active;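 active = signal ratio slope over the read window, or its plate-corrected B-score, at least 3 SD from the plate mean, either direction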;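 also: B-score of the F/F0 ratio slope over 7 to 12 s after thallium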
Target sequence (P48048 whole entry, looked up): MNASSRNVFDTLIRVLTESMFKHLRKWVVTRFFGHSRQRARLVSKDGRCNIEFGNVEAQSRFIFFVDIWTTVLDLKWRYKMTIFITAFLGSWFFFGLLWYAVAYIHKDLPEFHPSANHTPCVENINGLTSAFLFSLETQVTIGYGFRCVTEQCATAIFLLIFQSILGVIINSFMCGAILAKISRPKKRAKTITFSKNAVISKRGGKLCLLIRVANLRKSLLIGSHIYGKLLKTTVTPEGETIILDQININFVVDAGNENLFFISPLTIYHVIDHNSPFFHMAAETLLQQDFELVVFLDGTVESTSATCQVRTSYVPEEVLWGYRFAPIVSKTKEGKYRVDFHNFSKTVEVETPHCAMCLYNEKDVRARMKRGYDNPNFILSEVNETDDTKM
Pf gamet viab – late stage P. falciparum gametocyte viability inhibitors, primary screen, ATP luminescence, HTS; P. falciparum stage V gametocytes, 24 h; inhibition, % at 10.9 µM; 0.065% of 150,000 active; AID 743093, 2013;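 active = inhibition above the mean plus 3 SD of compounds within the control limits, set per campaign, cut at about 38% in these data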;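 also: 0% = DMSO wells and 100% = medium only without gametocytes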
Biofilm kill mix – clotrimazole potentiators killing C. albicans biofilm, primary screen, 4-compound mixtures | 0.02% of 120,000 active | inhibition, % at 7.6 µM | C. albicans biofilm persisters + clotrimazole, fluorescence viability; primary screen in compound mixtures of four per well;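 also: compounds exposed to preformed 24 h biofilms for 48 h; 0% = untreated biofilm control and 100% = clotrimazole plus chlorhexidine kill blank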
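System: C. albicans CAF4-2 wild-type biofilms; Medium: RPMI/MOPS medium, pH 7.0; Reagent: Clotrimazole, 50 µg/mL; Times: biofilm formation 24 h, compound exposure 48 h, 37 °C; Detection: 2-h Alamar Blue fluorescence, 535/590 nm excitation/emission; Evaluation: percent inhibition of biofilm viability.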
ROMK hit retest – ROMK channel modulator hit retest, confirmation, cell-based, thallium flux, duplicate, resupplied hits. shares compounds with ROMK mod. fluorescence ratio; hits give low values. normalized thallium flux (F/F0 slope) at 10 µM. 54% of 3,000 active;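 active = Flux at 10 µM at least 3 SD below or above vehicle control mean in one or both replicates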
The depositor's hits bear a star; ? = inconclusive; nt = not tested or not shown. The full list was thinned out, with hits kept by preference.

SMILES	ROMK mod	Pf gamet viab	Biofilm kill mix	ROMK hit retest
O=S(=O)(c1ccc(F)cc1)N1CCN(S(=O)(=O)c2ccc3c(c2)OCCO3)CC1	nt	-5	nt	nt
COc1ccccc1Oc1ccccc1[N+](=O)[O-]	nt	-9	5	nt
O=C(NC1CCCN(CCc2ccccc2)C1)c1c(F)cccc1F (centres undefined)	nt	3	nt	nt
Cc1ccccc1Sc1ccc(N)cn1	nt	-11	nt	nt
Cc1cc([N+](=O)[O-])ccc1NC(=O)c1cc2ccccc2o1	nt	-4	nt	nt
O=C(O)CCCCCN1C(=O)/C(=C/c2ccncc2)SC1=S	-4.2*	10	-14	0.048*
Cc1ccccc1Cn1nc(C)c(NC(=O)/C=C/c2cnn(C)c2)c1C	3.2*	-1	-15	0.085
CCC1CCC(N2CCN(c3cccc(OC)c3)CC2)CC1 (centres undefined)	nt	0	nt	nt
COc1ccc(NC(=O)CN(C)CC(=O)Nc2ccc3c(c2)CCC3)cc1	0.064	-4	8	nt
CCOC(=O)CCCOC(=O)c1ccc(S(=O)(=O)N(C)C)cc1	nt	-18	nt	0.08
Cc1sc2nc(CN3CCCC3)nc(N3CCN(S(=O)(=O)c4cccs4)CC3)c2c1C	-2.5*	nt	nt	0.055*
O=C(NCc1ccc(F)cc1)C1CCCN1C(=O)Nc1cccc(F)c1 (centres undefined)	nt	4	nt	nt
CCCCN1C[C@H](Cc2ccccc2)[C@@H](CC(=O)Nc2ccccc2)C1=O	nt	11	nt	nt
CCCOC(=O)Cn1cnc2scc(-c3ccc(OC)cc3)c2c1=O	nt	-11	nt	nt
COc1ccc(-c2c(-c3ccc(OC)nc3)c3ccccc3n2C)cc1	nt	-1	nt	nt
COc1ccc(OCC(O)CN2CCN(c3ccc(Cl)cc3)CC2)cc1 (centres undefined)	nt	nt	28	nt
COc1ccc(NC(=O)/C(Cl)=C(/Cl)S(=O)Cc2ccccc2)cn1 (centres undefined)	-3.5*	-35	nt	0.047*
O=C(CSc1ccc2nnc(-c3ccc(F)cc3)n2n1)NCC1CCCO1 (centres undefined)	0.95	nt	nt	nt
CCCC(c1nnnn1C(C)(C)CC)N(CCCO)Cc1cc2cc(C)cc(C)c2[nH]c1=O (centres undefined)	-3.7*	-29	nt	0.055*
Cc1ccc(C(=O)N/C(=C\c2ccc(-c3ccc([N+](=O)[O-])cc3)o2)C(=O)NC2CCS(=O)(=O)C2)cc1 (centres undefined)	nt	7	28	0.047*
CCN(CC)S(=O)(=O)c1ccc(N2CCOCC2)c(NC(=O)c2cccc3ccccc23)c1	nt	14	17	nt
Cc1ccc(NC(=O)/C(C#N)=C(\N)C(Cl)(Cl)Cl)nc1	-5.5*	nt	17	0.035*
CCOC(=O)CCS(=O)(=O)c1nc(-c2ccccc2)cc(C(F)(F)F)n1	-4.4*	nt	nt	0.055*
CCOC(=O)c1c(C)c(-c2ccccc2)n(CC(=O)NCCCN(CC)CC)c1C	-0.84	nt	11	nt
O=Nc1c2ccc[nH]c-2c2ccc([N+](=O)[O-])cc12	-0.3	19	4	nt
SMILES	ROMK mod	Pf gamet viab	Biofilm kill mix	ROMK hit retest
CC(C)c1ccc(/C=C(\c2nc3ccccc3[nH]2)S(=O)(=O)c2ccccc2)cc1	-3.7*	0	5	0.06*
Nc1c(C(=O)O)sc2nc3c(cc12)CCCC3	1.1	6	3	nt
CCc1ccc(NC(=O)CNC(=O)c2cn(-c3ccccc3OC)c(=O)c3ccccc23)cc1	-0.95	nt	nt	nt
O=C(O)CC(CNS(=O)(=O)c1ccccc1)c1ccccc1 (centres undefined)	nt	nt	nt	?
Cn1c(-c2ccccc2)c(/C=N/NC(=O)c2ccc(O)cc2)c2ccccc21	nt	-3	8	0.08
COc1cc(OC)cc(C(=O)N[C@H](C(=O)Nc2ccccc2N2CCOCC2)C(C)C)c1	1.2	-6	nt	nt
O=S(=O)(CCN1CCCCC1)Oc1ccc(Cl)cc1Cl	nt	24	19	nt
COc1ccc(N(CC(=O)Nc2cccc(C)c2)S(=O)(=O)c2ccc(C)cc2)cc1OC	nt	7	nt	nt
N#C/C(=C\c1cccc([N+](=O)[O-])c1)c1ccccn1	-3.6*	-2	9	0.046*
CCNCc1cc(Cl)c(OCc2ccccc2)c(OCC)c1	nt	-8	0	nt
CCN(CC)C(=O)c1nc[nH]c1C(=O)N1CCc2ccccc2C1	nt	13	nt	nt
O=C1c2ccccc2C(=O)c2c1cccc2N1CCCC1	0.71	14	-13	nt
O=C(c1ccc(S(=O)(=O)Nc2ccc(F)cc2)cc1)N1CCN(C(=O)c2ccco2)CC1	-0.79	nt	nt	nt
Cn1cccc1/C=C1\Cc2ccccc2C1=O	-1.1	-2	24	nt
COc1ccc(-n2cc(CNCCc3cnc[nH]3)c(-c3cccc(F)c3)n2)cc1	-1.9*	18	10	0.061*
CCOC1=C/C(=C/c2c(N)n3nc(-c4ccccc4)sc3nc2=O)C=CC1=O	-3.5*	-26	9	0.044*
CNC(=S)Nc1ccc2nc(C)oc2c1	-0.34	-30	8	nt
Cc1ccccc1-c1ccc(/C=C2/SC(N3CCOCC3)=NC2=O)o1	nt	0	15	nt
Cc1c(Cl)cccc1NC(=O)CCC(=O)N/N=C/c1ccc[nH]1	nt	-53	22	nt
COc1ccccc1N(CC(=O)N(CC(C)C)CC(C)C)S(=O)(=O)c1cccs1	-4.1*	nt	10	0.067*
COCC(C)NC(=O)CCS(=O)(=O)c1nc(-c2ccc(OC)cc2)cc(C(F)(F)F)n1 (centres undefined)	-1.6	nt	nt	nt
O=C(Sc1ccc(Cl)cc1)c1ccccn1	nt	24	nt	nt
COc1cc(C(=O)Nc2ccc(C)cc2)c(-n2cnnn2)cc1OC	0.68	nt	11	nt
COc1ccccc1C1NC=C([N+](=O)[O-])C=C1[N+](=O)[O-] (centres undefined)	nt	11	16	0.051*
CC1CCN(C(=O)C(C)NCc2ccc(F)cc2)CC1 (centres undefined)	nt	-8	nt	nt
SMILES	ROMK mod	Pf gamet viab	Biofilm kill mix	ROMK hit retest
COc1cccc(-c2nn(C)c3sc(C(=O)NCc4ccccn4)cc23)c1	nt	15	nt	0.074
Cc1onc(-c2ccccc2Cl)c1C(=O)Nc1ncn[nH]1	0.54	nt	10	nt
C=CC1CN(CC(=O)OC)S(=O)(=O)c2ccccc21 (centres undefined)	nt	nt	11	0.074
Clc1ccc(Cl)c(OCCCCNCc2ccccc2)c1	-3.2*	1	12	0.066*
Cc1cc(/C=C2\SC(=Nc3ccc(F)cc3)NC2=O)c(C)n1-c1ccc(S(N)(=O)=O)cc1	3.3*	-6	nt	0.085
O=C(Cc1cccs1)N(Cc1cccs1)C1(C(=O)NC2CCCC2)CCCCC1	-1.5	nt	nt	nt
COc1ccc(C(C)=O)cc1CN1CCCCC1	nt	nt	7	nt
Cc1ccc2nc(-c3ccccc3)c(-c3ccccc3)nc2c1	0.11	34	16	nt
COc1ccc(CNC(=O)/C=C/c2ccccc2[N+](=O)[O-])cc1	0.91	5	17	nt
O=C(CSc1nnc(Cc2ccccc2)n1Cc1ccco1)NC12CC3CC(CC(C3)C1)C2	nt	-12	nt	nt
CCCCCc1cc(O)c2c(C)cc(=O)oc2c1	nt	3	nt	0.055*
NC(CCC(=O)O)C12CC3CC(CC(C3)C1)C2 (centres undefined)	2.5*	7	10	?
Cc1cccc(N(CC(=O)NC(C)(C)C)C(=O)CCC(=O)Nc2ccccn2)c1	nt	1	nt	nt
